Source: PubChem
Only some compounds are listed: those with a hit (about 3.5% of all), similar ones and a draw of the others.
RGS4 act: RGS4 potentiators or activators, primary screen, cell-based, HEK293 M3R inducible RGS4, calcium flux. carbachol calcium flux Fluo4; active compounds read low. AID 463111, 2010. B-score at 10 µM. actives 0.92% (n = 310,000);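 active = B-score of the integrated calcium signal more than 4 SD below the library mean, with starting fluorescence not abnormally high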;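 note: negative B-score means reduced calcium response which marks RGS4 activation or potentiation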
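Test system: HEK293 cells with stable M3R and inducible RGS4; also added: carbachol at ECmax as muscarinic agonist stimulus; schedule: dye loading 30 min 37 °C, buffer rest 30 min RT; technique: kinetic calcium fluorescence imaging with Fluo4-AM dye, 2 µM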
MrgX1 allo act: positive allosteric modulators of MrgX1, primary screen, HEK293 cells, Fluo-4 calcium flux; Mas-related G-protein coupled receptor member X1 (Homo sapiens), Q96LB2; FDSS; active compounds read high; B-score at 10 µM; actives 0.63% (n = 310,000); AID 588675, 2011;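 active = plate-corrected calcium response at least 3 library SD above typical, normal starting fluorescence, not activating the receptor alone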;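 note: compound read alongside a low EC10 to EC30 dose of BAM8-22 agonist; peak minus trough fluorescence over baseline measured at the second addition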
Target sequence (Q96LB2 whole entry, looked up): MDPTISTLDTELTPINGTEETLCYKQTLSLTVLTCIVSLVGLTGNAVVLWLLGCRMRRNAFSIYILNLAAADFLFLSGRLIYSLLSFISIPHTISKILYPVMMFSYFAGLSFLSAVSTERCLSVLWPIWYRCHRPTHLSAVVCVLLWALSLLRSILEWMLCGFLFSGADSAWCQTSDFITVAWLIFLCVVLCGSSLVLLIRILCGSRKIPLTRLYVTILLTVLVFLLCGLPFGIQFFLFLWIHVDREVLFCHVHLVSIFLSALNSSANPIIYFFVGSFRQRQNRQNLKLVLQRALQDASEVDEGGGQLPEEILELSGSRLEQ
MrgX1 antagonist: antagonists of human MrgX1 receptor, primary screen, HEK293 cells, Fluo-4 calcium flux. Mas-related G-protein coupled receptor member X1 (Homo sapiens), Q96LB2. BAM8-22 antagonism; active compounds read low. B-score at 10 µM. actives 1.3% (n = 310,000). AID 588676, 2011;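 active = calcium-response B-score plate-corrected more than 3 library SD below zero, starting fluorescence within 5 deviations, no agonist response on first addition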;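 note: peak minus trough fluorescence over baseline after final BAM8-22 challenge near maximal dose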
RGS4 inh: RGS4 inhibitors, primary screen, cell-based, HEK293 M3R inducible RGS4, calcium flux | Regulator of G-protein signaling 4 (Homo sapiens), P49798 | B-score at 10 µM | Fluo-4 calcium flux; active compounds read high; triggered by carbachol at its EC20 | actives 0.45% (n = 310,000);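 active = B-score, a plate-corrected calcium signal, over three deviations above library mean, with baseline fluorescence within five deviations of library mean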;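 note: RGS4 expression induced by doxycycline in cells with stable M3 receptor; B-score is computed from the integrated fluorescence ratio over baseline after carbachol; higher B-score means a larger calcium signal and so more RGS4 inhibition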
Target sequence (P49798 whole entry, looked up): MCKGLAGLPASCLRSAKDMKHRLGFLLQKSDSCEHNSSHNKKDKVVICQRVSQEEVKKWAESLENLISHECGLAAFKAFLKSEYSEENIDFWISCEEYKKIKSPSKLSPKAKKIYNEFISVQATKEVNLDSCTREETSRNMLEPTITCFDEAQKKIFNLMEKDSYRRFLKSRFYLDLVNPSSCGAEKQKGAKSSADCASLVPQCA
MrgX1 agonist: agonists of human MrgX1 receptor, primary screen, HEK293 cells, Fluo-4 calcium flux; Mas-related G-protein coupled receptor member X1 (Homo sapiens), Q96LB2; Fluo-4 calcium fluorescence, agonist mode; active compounds read high; B-score at 10 µM; actives 0.44% (n = 310,000); AID 588627, 2011;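 active = calcium response B-score plate-corrected fluorescence ratio at least 3 library SD, with starting fluorescence B-score inside 5 SD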
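Material: MrgX1-expressing HEK293 cells; input: 15,000 cells per well; doses: test compound given as first of three sequential additions; schedule: overnight plating before 1 h dye loading; technique: Fluo-4 NW calcium-flux fluorescence, kinetic read; evaluation: baseline-normalised fluorescence change ratio, B-scored; control set: plate-wise positive and negative controls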
MrgX1 ant reconf: MrgX1 receptor antagonists, duplicate retest, confirmation, HEK293 cells, Fluo-4 calcium flux; shares compounds with MrgX1 antagonist; BAM8-22 calcium flux; active compounds read low; remaining BAM8-22 calcium response % of control (active compounds read low), % at 10 µM; actives 19% (n = 2,300);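 active = remaining agonist calcium response no higher than 100% minus 3 SD of agonist-only control wells, with starting fluorescence near control levels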;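 note: agonist BAM8-22 given at a near maximal EC90 to ECmax level; peak minus minimum fluorescence divided by baseline after agonist addition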
HEK293 Ca flux: nonspecific calcium signal in parental HEK293, confirmation, counter-screen for MrgX1 antagonist project, parental HEK293 cells, Fluo-4 calcium flux. shares compounds with MrgX1 antagonist. Fluo-4 calcium fluorescence, FDSS. fluorescence ratio F(max-min)/F0 at 10 µM. actives 2% (n = 4,000). AID 624111, 2012;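 active = duplicate-averaged calcium fluorescence ratio at least three times the standard deviation of buffer wells, a nonspecific response in parental cells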
HEK293 Ca counter: calcium response in parental HEK293 cells, primary screen, counter-screen for MrgX1 allosteric activator project, cell-based, Fluo-4 calcium flux, duplicate. actives 0.4% (n = 4,000). fluorescence ratio F(max-min)/F0 at 10 µM. Fluo-4 fluorescence ratio; active compounds read high. shares compounds with MrgX1 antagonist. AID 624114, 2012;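 active = calcium fluorescence ratio, averaged over duplicates, at least 3 SD of the buffer-well ratio, meaning a nonspecific response in receptor-free cells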;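 note: untransfected parental HEK293 lacking MrgX1 used as counterscreen for MrgX1 allosteric activators; fluorescence change taken during the second addition on a kinetic imager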
HEK293 Ca cntr2: calcium response in parental HEK293 cells, primary screen, counter-screen for MrgX1 agonist project, cell-based, Fluo-4 calcium flux, duplicate, agonist mode; actives 8.7% (n = 4,000); Fluo-4 calcium fluorescence (FDSS); active compounds read high; fluorescence ratio F(max-min)/F0 at 10 µM; shares compounds with MrgX1 antagonist;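 active = calcium fluorescence ratio at least three times the spread of buffer wells, meaning a non-specific response in parental cells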
A number is an active result.

How did O=C(Nc1nc(-c2cccs2)cs1)c1ccc(Cl)cc1 do in these assays?
RGS4 act: inactive; MrgX1 allo act: inactive; MrgX1 antagonist: inactive; RGS4 inh: inactive; MrgX1 agonist: inactive

How did COc1cccc(NC(=O)C2CCCN2C(=O)Nc2cccc(F)c2)c1 (centres undefined) do in these assays?
RGS4 act: inactive; MrgX1 allo act: inactive; MrgX1 antagonist: -4.92; RGS4 inh: inactive; MrgX1 agonist: inactive; MrgX1 ant reconf: inactive; HEK293 Ca flux: inactive; HEK293 Ca counter: inactive; HEK293 Ca cntr2: inactive

What do the screens show for `COc1ccc2c(c1)nc(CN1CCN(CCO)CC1)n2C`?
RGS4 act: inactive; MrgX1 allo act: inactive; MrgX1 antagonist: inactive; RGS4 inh: inactive; MrgX1 agonist: inactive

What do the screens show for `O=C(N1CCc2[nH]c3ccccc3c2C1)C(F)(F)F`?
RGS4 act: inactive; MrgX1 allo act: inactive; MrgX1 antagonist: inactive; RGS4 inh: inactive; MrgX1 agonist: inactive

Results for COc1ccc(C(C)=O)cc1CC(=O)NCCCn1ccnc1 ?
RGS4 act: inactive; MrgX1 allo act: inactive; MrgX1 antagonist: inactive; RGS4 inh: inactive; MrgX1 agonist: inactive

What do the screens show for `COc1ccc(OC)c(NC(=O)c2sc3nc(Cc4ccccc4)cc(C(F)(F)F)c3c2N)c1`?
RGS4 act: inactive; MrgX1 allo act: inactive; MrgX1 antagonist: inactive; RGS4 inh: inactive; MrgX1 agonist: inactive

Results for COc1ccc(C2SCC(=O)N2CC23CC4CC(CC(C4)C2)C3)cc1 (centres undefined) ?
RGS4 act: inactive; MrgX1 allo act: inactive; MrgX1 antagonist: -5.25; RGS4 inh: inactive; MrgX1 agonist: inactive; MrgX1 ant reconf: inactive; HEK293 Ca flux: inactive; HEK293 Ca counter: inactive; HEK293 Ca cntr2: inactive

What do the screens show for `Cc1cccc(C)c1NC(=O)CSc1ncnc2nc[nH]c12`?
RGS4 act: inactive; MrgX1 allo act: inactive; MrgX1 antagonist: -4.7; RGS4 inh: inactive; MrgX1 agonist: inactive; MrgX1 ant reconf: inactive; HEK293 Ca flux: inactive; HEK293 Ca counter: inactive; HEK293 Ca cntr2: inactive

How did C=C1CCN([C@H](C(=O)OCc2ccc(C)cc2)C(C)C)S(=O)(=O)c2ccccc21 do in these assays?
MrgX1 allo act: inactive; MrgX1 antagonist: inactive; MrgX1 agonist: inactive

What do the screens show for `Cc1ccc(SCCNS(C)(=O)=O)cc1`?
RGS4 act: inactive; MrgX1 allo act: inactive; MrgX1 antagonist: -5.07; RGS4 inh: inactive; MrgX1 agonist: inactive; MrgX1 ant reconf: inactive; HEK293 Ca flux: inactive; HEK293 Ca counter: inactive; HEK293 Ca cntr2: inactive

How did CSc1ccccc1NC(=O)CN(C)C(=O)c1ccc2c(c1)OCCO2 do in these assays?
RGS4 act: inactive; MrgX1 allo act: inactive; MrgX1 antagonist: inactive; RGS4 inh: inactive; MrgX1 agonist: inactive

How did O=C(Nc1ccc(S(=O)(=O)N2CCc3ccccc32)cc1)c1ccco1 do in these assays?
RGS4 act: inactive; MrgX1 allo act: inactive; MrgX1 antagonist: -4.78; RGS4 inh: inactive; MrgX1 agonist: inactive; MrgX1 ant reconf: inactive; HEK293 Ca flux: inactive; HEK293 Ca counter: inactive; HEK293 Ca cntr2: inactive

How did Cc1ccc(S(=O)(=O)Nc2nc(C)c(C)s2)cc1 do in these assays?
RGS4 act: inactive; MrgX1 allo act: inactive; MrgX1 antagonist: inactive; RGS4 inh: inactive; MrgX1 agonist: inactive
